According to ChEMBL document CHEMBL1828510, “Synthesis of 3-heteroarylthioquinoline derivatives and their in vitro antituberculosis and cytotoxicity studies” (Eur J Med Chem, 2011):

Test system: NIH3T3
Experiment: Cytotoxicity against mouse NIH/3T3 cells after 48 hrs by MTT assay
Format: cell-based
Conditions: NIH3T3, 48 h
Summary of the method: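 NIH 3T3 mouse embryonic fibroblasts kept in DMEM + 10% FBS at 37 °C, 5% CO2. Seeded at 10,000 cells/well in medium with 5% FBS and left 24 h to attach. Compounds dissolved in DMSO, diluted in serum-free medium, serial concentrations, 48 h exposure, triplicates. MTT (5 mg/mL stock) added for 4 h, formazan taken up in DMSO, A570 read. Viability calculated as % of untreated control; IC50 taken from the dose curve.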

| Structure (SMILES) | IC50 [µM] |
| --- | --- |
| Cc1nnc(Sc2c(-c3ccc(Cl)cc3)nc3ccccc3c2-c2ccccc2)s1 | 1260 |
| Cc1nnc(Sc2c(-c3ccc(Br)cc3)nc3ccccc3c2-c2ccccc2)s1 | 2050 |
